This is an account of results in ChEMBL document CHEMBL3124801, “Structure-based optimization of tyrosine kinase inhibitor CLM3. Design, synthesis, functional evaluation, and molecular modeling studies” (J Med Chem, 2014).

For one test, the system named is HUVEC. Description: Antiproliferative activity against HUVEC after 72 hrs by cell counter. To be noted: Homo sapiens.
The subject of test [1] is TT. Briefly: Antiproliferative activity against human TT cells after 72 hrs by cell counter.
Test [2] concerns the target Proto-oncogene tyrosine-protein kinase receptor Ret (Homo sapiens) (UniProt P07949). Description: Inhibition of recombinant human RET at 100 uM incubated for 5 mins with substrate prior to protein addition by fluorescence assay relative to control. A digest of the protocol:
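Human recombinant RET was assayed with Omnia Tyr peptide 7 substrate at 30 °C, from 1 mM ATP and 1 mM DTT stocks, with DMSO ≤1% final. Mix plus inhibitor was preincubated 5 min before kinase was added to start the reaction. Fluorescence (ex 360/em 485 nm) was followed over time, and activity was taken from a linear fit of intensity versus time. Compounds were screened at 100 μM.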

The nature of test [3]: Antiproliferative activity against HNDF after 72 hrs by cell counter. As to conditions: Homo sapiens.
The test system of test [4] is TT. Description: Antiproliferative activity against human TT cells.
The nature of test [5]: Antiproliferative activity against HMVEC-d cells after 72 hrs. As to conditions: Homo sapiens.
In the next test the test system is 8305C. Briefly: cells. As to conditions: Homo sapiens, 72 h.

Structures are written as SMILES. pIC50: −log10 of the molar value.

Proto-oncogene tyrosine-protein kinase receptor Ret (Homo sapiens), sequence (P07949 whole entry): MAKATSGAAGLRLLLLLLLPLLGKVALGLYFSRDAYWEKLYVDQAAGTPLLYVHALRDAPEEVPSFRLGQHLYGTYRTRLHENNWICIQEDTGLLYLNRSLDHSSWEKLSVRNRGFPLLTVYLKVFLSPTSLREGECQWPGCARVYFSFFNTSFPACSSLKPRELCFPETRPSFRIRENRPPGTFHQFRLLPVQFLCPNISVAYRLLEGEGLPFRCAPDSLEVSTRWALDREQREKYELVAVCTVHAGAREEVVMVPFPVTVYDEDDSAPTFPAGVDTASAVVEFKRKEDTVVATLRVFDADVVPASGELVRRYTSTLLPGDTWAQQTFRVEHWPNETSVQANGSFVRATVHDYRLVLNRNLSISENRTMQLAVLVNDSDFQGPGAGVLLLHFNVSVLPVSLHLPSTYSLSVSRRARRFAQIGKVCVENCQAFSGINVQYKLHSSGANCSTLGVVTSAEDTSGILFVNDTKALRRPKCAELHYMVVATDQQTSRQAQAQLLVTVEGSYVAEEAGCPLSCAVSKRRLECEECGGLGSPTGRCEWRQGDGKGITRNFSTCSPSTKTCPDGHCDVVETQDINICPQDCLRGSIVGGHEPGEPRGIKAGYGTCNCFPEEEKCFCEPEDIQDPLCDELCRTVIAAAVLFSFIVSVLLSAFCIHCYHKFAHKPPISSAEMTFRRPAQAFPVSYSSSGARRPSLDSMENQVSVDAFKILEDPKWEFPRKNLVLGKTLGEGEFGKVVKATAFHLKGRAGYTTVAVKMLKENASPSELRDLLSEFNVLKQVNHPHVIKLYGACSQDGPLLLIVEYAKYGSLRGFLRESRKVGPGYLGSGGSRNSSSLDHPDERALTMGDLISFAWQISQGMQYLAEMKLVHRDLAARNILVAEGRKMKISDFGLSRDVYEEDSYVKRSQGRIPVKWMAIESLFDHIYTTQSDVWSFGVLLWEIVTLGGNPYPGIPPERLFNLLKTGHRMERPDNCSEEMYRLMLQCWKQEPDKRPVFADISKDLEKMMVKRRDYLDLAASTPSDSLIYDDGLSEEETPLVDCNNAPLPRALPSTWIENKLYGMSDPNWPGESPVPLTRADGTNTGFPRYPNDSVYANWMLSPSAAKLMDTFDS

In the case of `O=C(Nc1ccccc1)Nc1cccc(CNc2ncnc3c2cnn3CCc2ccccc2)c1`, the results for the pIC50 with HUVEC and in the test on TT [1] were 4.87 and 5.07, respectively.

On to `O=C(Nc1cccc(CNc2ncnc3c2cnn3CCc2ccccc2)c1)c1ccccc1`, for which the pIC50 (usually −log10 of the IC50, conventionally taken in molar units) was 4.82 in the test with HUVEC and 4.86 in the test on TT [1].

With `COc1ccc(S(=O)(=O)Nc2cccc(CNc3ncnc4c3cnn4CCc3ccccc3)c2)cc1OC`, the inhibition (usually the drop in the measured response relative to a control, in per cent) in test [2] was found to be 8%.

For the molecule `O=S(=O)(Nc1cccc(CNc2ncnc3c2cnn3CCc2ccccc2)c1)c1ccccc1`, the negative-log IC50 (pIC50) in the test on HUVEC was 4.65; with TT [1], 5.09.

Turning to `O=C(Nc1ccc([N+](=O)[O-])cc1)Nc1cccc(CNc2ncnc3c2cnn3CCc2ccccc2)c1`, the inhibition in test [2] is 37%.

Regarding `O=S(=O)(Cc1ccccc1)Nc1cccc(CNc2ncnc3c2cnn3CCc2ccccc2)c1`, the figures for the pIC50 (in test [3]; in the test on HUVEC; in the test on TT [1]) were 4.63, 4.29 and 5.22, respectively.

`O=C(Nc1cccc(CNc2ncnc3c2cnn3CCc2ccccc2)c1)c1ccc([N+](=O)[O-])cc1`: the pIC50 in test [3] was 4.66; in the test on HUVEC, 4.78; in the test on TT [1], 5.21.

As for `O=C(Nc1cccc(CNc2ncnc3c2cnn3CCc2ccccc2)c1)c1ccc(F)cc1`, the pIC50 was 4.80 in the test on HUVEC and 4.87 with TT [1].

Consider `O=C(Nc1ccc(Br)cc1)Nc1cccc(CNc2ncnc3c2cnn3CCc2ccccc2)c1`, for which the pIC50 with HUVEC is 4.73; in the test with TT [1], 5.01.

Consider `C[C@@H](Nc1ncnc2c1cnn2CCc1ccccc1)c1ccccc1`, for which, in test [2], the inhibition amounted to 48%. Moreover, the pIC50 with TT [4] was 4.57; in test [5], 9.40; with 8305C it was 5.04.

As for `O=C(Nc1cccc(CNc2ncnc3c2cnn3CCc2ccccc2)c1)c1ccc(Br)cc1`, the pIC50 was 5.01 with HUVEC and 4.87 in the test on TT [1].

For `O=[N+]([O-])c1ccc(S(=O)(=O)Nc2cccc(CNc3ncnc4c3cnn4CCc3ccccc3)c2)cc1`, the inhibition in test [2] stood at 57%.
